# Mdm2-MdmX inh = disrupts the human Mdm2-MdmX interaction; O15151+Q00987; SaOS-2 split-luciferase Mdm2/MdmX complementation, luminescence; inhibition, % at 8 µM; 3% of 330,000 active; AID 485346;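 active = inhibition of at least 50% at 8 µM in the primary screen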
# Calb FLC = affects C. albicans growth with fluconazole; 0.57% of 300,000 active; C. albicans CaCi-2 (fluconazole-resistant clinical isolate) + fluconazole, Alamar Blue growth, 48 h; growth inhibition, % (concentration not given with the values);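 active = growth inhibition above about 58% in most replicates, limit read from the data, passing the limit was not always enough; inconclusive = exactly half the replicates above a set limit; inactive = most replicates below a set limit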;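 note: all wells also contain fluconazole at 8 µg/ml as a sub-toxic cotreatment; 0% = median of DMSO wells and 100% = median of geldanamycin control wells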
# T cruzi inh = blocks replication of Trypanosoma cruzi; T. cruzi beta-gal in NIH3T3, luminescence, 90 h; inhibition, % (no concentration beside the values); 1.4% of 300,000 active; AID 1885;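 active = mean inhibition across valid replicates above about 55%, limit read from the data; inconclusive = mean below that limit but half or more replicates reach it; inactive = mean below it, under half of replicates reach it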;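 note: signal also drops with host cell toxicity which is not excluded here; 0% = plate median of DMSO wells and 100% = zero luminescence signal; higher percent means less beta-gal luminescence so fewer parasites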
#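 Incubation – ≥90 h infection period, 3 h prior cell attachment · System – NIH/3T3 fibroblasts plus reporter T. cruzi · Doses – compound pinned at 50 nL/well, DMSO · Read-out basis – percent inhibition of parasite-derived β-gal signal · Signal – luminescent β-galactosidase signal after 60 min lysis · Also added – 5000 T. cruzi trypomastigotes/well · Medium – Low-serum DMEM with 2% FBS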
# Beta cell apopt = blocks beta cell apoptosis; 0.8% of 300,000 active; INS-1E cytokine-induced death, ATP luminescence, 48 h; percent of positive-control rescue, neutral wells zero; protection from apoptosis, % (no concentration beside the values);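 active = Every replicate reaches about 75%, or at least half do and their mean reaches it too, limit read from the data; inconclusive = At least half of replicates reach the limit but their mean does not; inactive = Under half of replicates reach the limit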;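 note: 0% = cytokine-treated negative control wells and 100% = positive control rescue; higher means more ATP so stronger rescue from cytokine killing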
# CSC inhib = cancer stem cell inhibition; inhibition, % at 7.5 µM; cancer stem cell-like cells viability, luminescence; 1.1% of 300,000 active; in the data active = inhibition above about 75%; inconclusive = no clear call, values can overlap the other calls; tested in HMLE shEcad cells
# SKKanGAS inh = blocks kanamycin growth of S. pyogenes SKKanGAS strain; BacTiter-Glo, 6 h; 1.3% of 300,000 active; inhibition, % at 7.5 µM;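 active = mean replicate score, as percent of positive control median, at least 50; inconclusive = mean below 50 but one replicate at or above 50; inactive = mean and every replicate below 50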;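 note: strain carries kanamycin resistance gene driven by streptokinase promoter and grows in 40 µg/ml kanamycin; loss of luminescence reflects streptokinase promoter inhibition or plain growth inhibition; 0% = median of DMSO wells and 100% = positive control at its reference dose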
# The depositor's hits bear a star; u = inconclusive; x = not tested or not shown. In the library only some 5.7% were active in any assay of this set; here they are far more common.
SMILES,Mdm2-MdmX inh,Calb FLC,T cruzi inh,Beta cell apopt,CSC inhib,SKKanGAS inh
O=[N+]([O-])c1cc(Br)cc(C=Nc2ccc3c(c2)OCO3)c1O,14,20,-7,7,18,54*
S=C(Nc1ccccc1Cl)N1CCCC(c2ccccc2)=N1,-3,-6,36,-3,84*,1
CCN(CC)C1=CC(=[N+]2CCCC2)CC(C)(C)C1,18,-36,64*,46,13,-9
CCOc1ccc(N(CC(=O)Nc2ccccc2C(=O)N2CCCC2)S(C)(=O)=O)cc1,7,5,-14,-1,3,1
CCOC(=O)Cn1c2c(c(=N)c3ccccc31)CCC2,4,11,17,-4,25,-4
CCc1nc2c(cnn2-c2ccc(Cl)cc2)c(=O)n1-c1ccc(OC)cc1,19,-2,34,9,-12,52*
CCCCCCCc1ccc(-c2ccc(O)cc2)nc1,-60,-15,41,-2,85*,17
CC(C)c1ccc(C(=O)Nc2cccnc2)cc1,19,4,-5,-4,-11,-5
Cc1ccc(C(=O)N2CCC(N3CCC(C(=O)N4CCOCC4)CC3)CC2)cc1C,12,-2,2,x,-9,29
CC(NC(=O)C(C)N1CCN(Cc2ccccc2)CC1)c1ccc(F)cc1 (stereo unspecified),10,7,15,-3,-3,2
O=C(Cc1ccc(S(=O)(=O)N2CCOCC2)s1)N1CCN(S(=O)(=O)c2cccc(Cl)c2)CC1,24,-5,49,x,23,-6
CCCSc1cc(N2CCCC2)nc(-c2ccccc2)n1,-6,6,-2,-3,-1,52*
Cn1cnc(Sc2ncnc3nc[nH]c23)c1[N+](=O)[O-],17,-6,29,-3,84*,-1
O=C(NCc1ccco1)c1cc2n(n1)C(C(F)(F)F)CC(c1ccc(Cl)c(Cl)c1)N2 (stereo unspecified),27,u,55*,0,46,41
CC1=C(C(=O)Nc2ccc([N+](=O)[O-])cc2)C(c2cccc(C(F)(F)F)c2)NC(=S)N1c1ccccc1 (stereo unspecified),-4,71,57*,6,33,50*
CN(C)CCCN(C(=O)COc1ccc(Cl)cc1)c1nc2cc3c(cc2s1)OCCO3,6,-8,57*,x,-7,1
CCCCc1ccc(-c2csc(/C(C#N)=C\c3ccc(C)o3)n2)cc1,-21,15,10,4,13,-6
Cc1nc(NC(=O)COC(=O)c2ccc(CO)cc2)c(Cl)cc1Cl,7,x,x,-4,-5,x
COc1ccc(CN2CC[C@H]3C=CCc4cccc(c43)C2)cc1,-1,x,x,7,13,x
CCCC(Oc1ccc(Br)cc1)c1nc2c3cc(OC)c(OC)cc3nc(=S)n2[nH]1 (stereo unspecified),50,27,49,35,x,100*
CN(C(=O)COC(=O)c1c2c(nc3ccccc13)CCCC2)c1c(N)n(Cc2ccccc2)c(=O)[nH]c1=O,33,-5,15,5,-7,-1
Cc1nc(NS(=O)(=O)c2ccc(Cl)s2)c2c3c(sc2n1)CCCC3,11,-1,-2,8,34,63*
Cc1cc(NC(=O)CCCSc2nc(-c3ccco3)cc(C(F)(F)F)n2)n(-c2ccccc2)n1,10,u,26,9,9,13
CCc1ccc(S(=O)(=O)Nc2ccc(-c3ccc4nnc(C)n4n3)cc2)s1,14,x,x,0,-1,x
Cc1ccc(SCCOCCN2CC(C)OC(C)C2)cc1 (stereo unspecified),0,1,57*,-13,44,2
CC1=NN(C(N)=S)C(=O)C1N=Nc1c(Br)cc(Br)cc1Br (stereo unspecified),-20,63,0,13,77*,66*
CCOC(=O)c1nn(-c2ccccc2C)c(=O)cc1OCC(=O)Nc1cccc(OC)c1,1,-11,-3,-2,12,44
CCCc1[nH]c2ccc(C(=O)OC)cc2c1CCC,24,-5,19,-2,16,0
O=C(COc1ccc(Cl)cc1Cl)NNC(=S)NC(=O)c1ccco1,-5,66,-14,0,28,95*
Cc1ccc(-c2cc(C(=O)N3CCN(c4ccc(O)cc4)CC3)c3ccccc3n2)cc1,34,x,x,-3,79*,x

# Screening data deposited in PubChem BioAssay by several laboratories.
